# Test results published in ChEMBL document CHEMBL1124576 (J Med Chem, 1989).
# Key:
# [1] = molecular target: Adrenergic receptor alpha-2 (Cavia porcellus); experiment: Ability to reverse inhibitory effects of UK-14304 on the contraction of guinea pig ileum as a measure of alpha-2 adrenergic receptor antagonism.
# [2] = molecular target: T1, Adrenergic receptor alpha-1 (Rattus norvegicus, UniProt P15823+P23944+P43140); experiment: Binding affinity against alpha-1 adrenergic receptor in rat cerebral cortical membrane, determined using [3H]prazosin as the radioligand
# T1 sequence (P15823 whole entry): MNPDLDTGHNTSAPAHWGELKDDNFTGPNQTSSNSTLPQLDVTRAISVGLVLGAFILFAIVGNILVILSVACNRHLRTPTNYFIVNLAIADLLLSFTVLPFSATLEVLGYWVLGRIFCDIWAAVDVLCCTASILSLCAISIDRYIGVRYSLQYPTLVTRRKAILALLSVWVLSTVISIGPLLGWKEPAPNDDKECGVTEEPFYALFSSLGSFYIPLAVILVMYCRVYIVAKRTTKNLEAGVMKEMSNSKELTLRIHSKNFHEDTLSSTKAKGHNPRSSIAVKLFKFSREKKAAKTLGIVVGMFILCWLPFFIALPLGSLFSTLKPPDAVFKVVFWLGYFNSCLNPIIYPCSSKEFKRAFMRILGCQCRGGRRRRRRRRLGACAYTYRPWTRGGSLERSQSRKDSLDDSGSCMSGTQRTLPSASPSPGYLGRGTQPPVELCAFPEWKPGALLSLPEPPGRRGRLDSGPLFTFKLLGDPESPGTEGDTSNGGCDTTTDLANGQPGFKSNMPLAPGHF
# T1 sequence (P23944 whole entry): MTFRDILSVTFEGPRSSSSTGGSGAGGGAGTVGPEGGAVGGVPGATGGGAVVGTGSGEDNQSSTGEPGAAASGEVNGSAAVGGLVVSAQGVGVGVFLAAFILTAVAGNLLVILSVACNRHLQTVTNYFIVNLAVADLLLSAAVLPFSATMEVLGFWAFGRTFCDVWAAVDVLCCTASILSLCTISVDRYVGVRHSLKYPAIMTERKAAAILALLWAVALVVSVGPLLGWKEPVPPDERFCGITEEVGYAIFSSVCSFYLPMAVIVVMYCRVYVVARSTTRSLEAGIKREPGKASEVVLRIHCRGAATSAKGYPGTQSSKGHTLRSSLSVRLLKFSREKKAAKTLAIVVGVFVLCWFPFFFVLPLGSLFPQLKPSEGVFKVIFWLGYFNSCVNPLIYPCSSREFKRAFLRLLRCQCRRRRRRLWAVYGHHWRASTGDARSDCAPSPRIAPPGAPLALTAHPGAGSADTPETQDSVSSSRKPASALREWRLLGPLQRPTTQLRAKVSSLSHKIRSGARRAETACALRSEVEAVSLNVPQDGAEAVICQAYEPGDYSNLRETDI
# T1 sequence (P43140 whole entry): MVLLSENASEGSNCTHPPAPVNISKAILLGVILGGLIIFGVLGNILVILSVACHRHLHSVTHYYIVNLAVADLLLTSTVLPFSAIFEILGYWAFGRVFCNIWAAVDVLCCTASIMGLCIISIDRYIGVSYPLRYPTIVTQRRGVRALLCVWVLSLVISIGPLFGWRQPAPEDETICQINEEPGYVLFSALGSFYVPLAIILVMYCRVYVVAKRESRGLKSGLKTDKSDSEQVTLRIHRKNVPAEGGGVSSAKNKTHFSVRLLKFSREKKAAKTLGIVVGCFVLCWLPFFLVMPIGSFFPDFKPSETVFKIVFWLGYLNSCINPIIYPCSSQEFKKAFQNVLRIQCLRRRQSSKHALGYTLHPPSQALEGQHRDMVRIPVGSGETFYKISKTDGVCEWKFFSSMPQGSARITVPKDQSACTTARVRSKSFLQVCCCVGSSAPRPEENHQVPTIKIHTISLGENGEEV
# [3] = Antilog of pKi [3H]-yohimbine minus pKi [3H]prazosin.
# [4] = Antilog of pKi [3H]yohimbine minus PKi [3H]-prazosin was expressed as selectivity
# Rattus norvegicus [5] = experiment: Reversal clonidine-induced mydriasis in rat, after oral administration; format: functional; conditions: read-out: ID50 (the source's name)
# Procedure, shortened: (§1)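 Rats given clonidine to induce mydriasis; test agent dosed iv or orally. Pupillary diameter measured 10 min after dosing. Value is the dose […] that reduces pupil diameter to 50% of the clonidine-induced maximum. Means of five determinations, SD under 10%. Ratio is oral over iv dose.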
# Oryctolagus cuniculus = species on record: Oryctolagus cuniculus; experiment: Inhibition of phenylephrine-induced contraction of the rabbit aorta as a measure of functional alpha-1-adrenoceptor antagonism; conditions: read-out: pA2 (converted)
# Procedure, shortened: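 Rabbit aorta contracted with phenylephrine; alpha1 antagonism read as reversal of the contraction, expressed as pA2. Means of at least three separate determinations.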
# [6] = molecular target: T2, Adrenergic receptor alpha-2 (Rattus norvegicus, UniProt P22086+P19328+P22909); experiment: Binding affinity against alpha-2 adrenergic receptor in rat cerebral cortical membrane, determined using [3H]- yohimbine as the radioligand.
# T2 sequence (P22086 whole entry): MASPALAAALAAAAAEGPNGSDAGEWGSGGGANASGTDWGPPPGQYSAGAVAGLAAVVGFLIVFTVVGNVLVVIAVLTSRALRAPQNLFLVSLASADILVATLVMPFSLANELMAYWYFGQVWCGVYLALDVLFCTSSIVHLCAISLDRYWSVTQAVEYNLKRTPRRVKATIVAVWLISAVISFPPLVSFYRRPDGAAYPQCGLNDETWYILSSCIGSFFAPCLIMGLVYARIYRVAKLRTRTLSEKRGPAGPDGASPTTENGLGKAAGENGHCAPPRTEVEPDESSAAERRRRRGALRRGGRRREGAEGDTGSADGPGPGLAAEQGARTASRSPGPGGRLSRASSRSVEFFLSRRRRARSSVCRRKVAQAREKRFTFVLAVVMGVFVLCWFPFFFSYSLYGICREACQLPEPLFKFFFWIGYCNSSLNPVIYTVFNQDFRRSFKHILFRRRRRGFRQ
# T2 sequence (P19328 whole entry): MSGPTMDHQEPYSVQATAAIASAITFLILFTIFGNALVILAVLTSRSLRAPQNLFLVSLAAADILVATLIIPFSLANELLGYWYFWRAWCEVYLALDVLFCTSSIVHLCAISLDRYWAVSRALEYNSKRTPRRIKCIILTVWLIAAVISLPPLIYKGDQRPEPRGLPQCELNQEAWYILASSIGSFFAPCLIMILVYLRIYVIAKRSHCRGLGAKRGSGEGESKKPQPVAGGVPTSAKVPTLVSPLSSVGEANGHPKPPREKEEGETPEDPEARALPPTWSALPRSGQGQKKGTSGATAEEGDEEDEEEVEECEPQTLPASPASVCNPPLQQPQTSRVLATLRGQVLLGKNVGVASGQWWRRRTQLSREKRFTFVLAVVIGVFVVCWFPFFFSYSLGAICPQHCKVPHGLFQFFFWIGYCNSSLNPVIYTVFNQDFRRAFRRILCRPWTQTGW
# T2 sequence (P22909 whole entry): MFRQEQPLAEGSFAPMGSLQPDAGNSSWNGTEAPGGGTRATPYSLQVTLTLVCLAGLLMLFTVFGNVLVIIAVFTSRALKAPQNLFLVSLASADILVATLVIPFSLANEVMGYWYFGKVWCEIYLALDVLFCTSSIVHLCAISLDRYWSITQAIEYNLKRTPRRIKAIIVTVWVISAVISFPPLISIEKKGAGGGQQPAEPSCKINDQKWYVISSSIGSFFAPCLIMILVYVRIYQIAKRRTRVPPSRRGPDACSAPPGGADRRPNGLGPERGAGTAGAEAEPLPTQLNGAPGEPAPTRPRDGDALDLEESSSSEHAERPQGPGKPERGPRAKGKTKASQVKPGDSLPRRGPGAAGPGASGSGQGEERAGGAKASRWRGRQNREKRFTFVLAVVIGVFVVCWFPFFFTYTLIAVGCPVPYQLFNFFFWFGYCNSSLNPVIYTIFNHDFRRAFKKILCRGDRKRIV
# Rattus norvegicus [7] = experiment: Reversal of clonidine-induced mydriasis in rat, after intravenous administration; format: functional; conditions: read-out: ID50 (the source's name)
# Procedure, shortened: as §1
# [8] = ratio of Oral and Intravenous inhibitory concentrations against reversal of clonidine-induced Mydriasis in rat was evaluated; format: functional
# Procedure, shortened: as §1
# [9] = Antilog of pA2 (Uk14304) minus PA2 (Phenylephrine) was expressed as selectivity; format: functional
# Procedure, shortened: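 Guinea pig ileum contracted by field stimulation; alpha2 antagonism read as reversal of the inhibitory effect of UK-14304 on the contraction, expressed as pA2. Selectivity index is the antilog of pA2 (UK-14304) minus pA2 (phenylephrine). Means of at least three separate determinations.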
# Rattus norvegicus [10] = experiment: Beta-adrenoceptor binding density by administering 0.5 mg/kg (once daily for 14 days) in rats; format: functional
# Procedure, shortened: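 Rats dosed 0.5 mg/kg once daily for 14 days. Cortical beta-adrenoceptor density measured as Bmax, fmol [3H]dihydroalprenolol bound per mg protein, and compared with untreated controls.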
SMILES,pA2 [1],Log Ki [2],Selectivity [3],Selectivity [4],Log Ki [6],ED50 (Rattus norvegicus [5]),Kb (Oryctolagus cuniculus),ED50 (Rattus norvegicus [7]),Ratio [8],Selectivity [9],Bmax (Rattus norvegicus [10])
COc1ccc2c(c1)CCN1C[C@@H]3CCCN(S(C)(=O)=O)[C@H]3C[C@H]21,6.5,> -5,> 50,> 50,-6.32,> 10 mg/kg,10 µM,> 10 mg/kg,,,
c1ccc2c(c1)OCC(C1=NCCN1)O2 (stereo unspecified) [IDAZOXAN],,,,,,1.2 mg/kg,,0.017 mg/kg,,,
COC(=O)[C@@H]1[C@H]2C[C@H]3c4[nH]c5ccccc5c4CCN3C[C@@H]2CC[C@@H]1O [YOHIMBINE],,,,,,2.8 mg/kg,,0.185 mg/kg,,,

# Further lines, with some results ahead:
pA2 [1],Log Ki [2],Selectivity [3],Selectivity [4],Log Ki [6],SMILES,ED50 (Rattus norvegicus [5]),Kb (Oryctolagus cuniculus),ED50 (Rattus norvegicus [7]),Ratio [8],Selectivity [9],Bmax (Rattus norvegicus [10])
9.7,-5.29,,15000,-9.45,COc1ccc2c(c1)CCN1C[C@H]3CCCN(S(C)(=O)=O)[C@@H]3C[C@@H]21,0.095 mg/kg,0.794 µM,0.0065 mg/kg,14.6,4000,57 fmol/mg
9.7,-4.99,,15000,-9.18,COc1ccc2c(c1)CCN1CC3CCCN(S(C)(=O)=O)C3CC21 (stereo unspecified),0.21 mg/kg,> 1 µM,0.013 mg/kg,16.2,> 4000,
